Values after ≈ are worked out from the molar mass of the structure shown. Active and inactive are the calls of the source. The calls are words filed in the database; no cut-off is given here.
Tests used:
[1] = Cytotoxicity against mouse NIH/3T3 cells by GRE-Luciferase reporter gene assay; assay type: cell-based; conditions: nih3t3
Method in brief: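 NIH3T3 cells carrying GRE-luciferase reporter stimulated with 10 nM SAG as Hh pathway agonist, used as counter-screen for nonspecific cytotoxicity.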

[2] = Inhibition of Wnt signaling (unknown origin) expressed in mouse L Wnt3A cells co-cultured with HEK293 cells after 48 hrs by Super-top flash reporter gene assay; assay type: cell-based; conditions: Homo sapiens, HEK293, 48 h
Method in brief: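 Mouse L Wnt3A cells and HEK293 Super-Top Flash TCF-luciferase stable cells mixed 1:1, 12,000 cells/well, grown 24 h, then compound in DMSO diluted in DMEM added. After 48 h at 37°C, Bright-Glo luminescence read; IC50 from signal inhibition, geometric mean of at least two runs ± SEM; LGK974 standard in each run.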

[3] = Effect on Wnt3A level in HEK293T cells transfected with pLibin-WNT3A plasmid at 0.1 uM after 48 hrs by Western blot technique; assay type: cell-based; conditions: human, hek-293t
Method in brief: (§1)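 HEK293T cells in 6-well plates at 60% confluence, transfected with 1 µg pLibin-WNT3A plasmid or vehicle and treated at the same time with 0.1 µM compound. After 48 h, culture supernatant and cell lysate (40-50 µg protein) separated by SDS-PAGE, blotted to PVDF and probed for Wnt3A.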

[4] = biological target: T1, Protein-serine O-palmitoleoyltransferase porcupine (Homo sapiens) (UniProt Q9H237); test: Inhibition of porcupine (unknown origin) in HEK293T cells transfected with pLibin-WNT3A plasmid assessed as reduction in Wnt3A secretion into cell culture medium at 0.1 uM after 48 hrs by Western blot technique; assay type: cell-based; conditions: HEK-293T; method in brief: as §1
T1 sequence (whole entry): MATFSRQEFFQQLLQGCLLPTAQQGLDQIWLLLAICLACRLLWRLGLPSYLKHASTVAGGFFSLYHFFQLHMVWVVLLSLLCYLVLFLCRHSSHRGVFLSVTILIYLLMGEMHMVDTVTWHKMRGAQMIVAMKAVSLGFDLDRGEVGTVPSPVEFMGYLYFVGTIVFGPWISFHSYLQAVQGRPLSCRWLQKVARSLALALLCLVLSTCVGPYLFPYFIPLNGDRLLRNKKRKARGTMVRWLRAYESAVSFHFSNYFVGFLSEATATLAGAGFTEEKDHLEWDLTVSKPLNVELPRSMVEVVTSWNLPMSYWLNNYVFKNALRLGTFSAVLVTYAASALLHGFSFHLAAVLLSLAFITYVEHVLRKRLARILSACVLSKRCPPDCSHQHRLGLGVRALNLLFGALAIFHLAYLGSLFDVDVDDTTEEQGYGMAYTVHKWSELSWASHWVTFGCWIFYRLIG

[5] = Cmax in Sprague-Dawley rat plasma at 2 mg/kg, iv by LC-MS/MS analysis; assay type: ADME, organism-based; parameters: dose 2 mg/kg, route intravenous
Method in brief: (§2)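 Male Sprague-Dawley rats (200-250 g), fasted 12 h before dosing, food returned ~4 h post-dose. Solution at 1 mg/mL in NMP/Tween80/PEG400/water (10/1/50/39) given by tail vein at 2 mL/kg or oral gavage at 10 mL/kg. Plasma from timed blood samples precipitated with cold acetonitrile plus internal standard, measured by LC-MS/MS; noncompartmental PK parameters.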

[6] = Half life in Sprague-Dawley rat at 2 mg/kg, iv by LC-MS/MS analysis; assay type: ADME, organism-based; conditions: in vivo; method in brief: as §2
[7] = Volume of distribution at steady state in Sprague-Dawley rat at 2 mg/kg, iv by LC-MS/MS analysis; assay type: ADME, organism-based; conditions: in vivo, read-out: Vdss; method in brief: as §2
[8] = Chemical stability in simulated gastric fluid assessed as compound remaining at 200 uM at 40 degC after 24 hrs by HPLC technique; assay type: physicochemical; conditions: read-out: Stability
Method in brief: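 Compound at 200 µM in simulated gastric fluid (3.8 mL conc. HCl diluted to 1000 mL water), held at 40°C for 24 h; percent remaining reported.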

[9] = Half life in mouse liver microsomes at 1 uM preincubated for 10 mins followed by NADPH addition measured for 30 to 60 mins by LC-MS/MS analysis; assay type: ADME
Method in brief: (§3)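 Liver microsomes (mouse or human, 0.2 mg/mL) with 1 µM substrate in 100 mM phosphate pH 7.4, preincubated 10 min, then started with 1 mM NADPH. Sampled at 0, 30, 60 min, quenched in cold acetonitrile with internal standard, LC-MS/MS. t1/2 from ln % remaining slope; scaled with 20 mg protein/g liver, liver 87.5 (mouse) or 25.7 (human) g/kg.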

[10] = Cmax in Sprague-Dawley rat plasma at 10 mg/kg, po by LC-MS/MS analysis; assay type: ADME, organism-based; parameters: dose 10 mg/kg, route oral; method in brief: as §2
[11] = AUC (0 to 24 hrs) in Sprague-Dawley rat plasma at 10 mg/kg, po by LC-MS/MS analysis; assay type: ADME, organism-based; parameters: dose 10 mg/kg, time < 24 hr, route oral; method in brief: as §2
[12] = Tmax in Sprague-Dawley rat plasma at 10 mg/kg, po by LC-MS/MS analysis; assay type: ADME, organism-based; method in brief: as §2
[13] = tested on: Rattus norvegicus; test: AUC (0 to 24 hrs) in Sprague-Dawley rat plasma at 2 mg/kg, iv by LC-MS/MS analysis; assay type: ADME, organism-based; parameters: dose 2 mg/kg, time < 24 hr, route intravenous; conditions: in vivo; method in brief: as §2
[14] = Stability in rat plasma assessed as compound remaining at 1 uM after 8 hrs by LC-MS/MS analysis; assay type: ADME, cell-free; conditions: read-out: Stability
Method in brief: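 Compound at 1 µM incubated in blank rat plasma for 8 h, deproteinized with acetonitrile plus internal standard, centrifuged, supernatant measured by LC-MS/MS; percent remaining.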

[15] = Half life in human liver microsomes at 1 uM preincubated for 10 mins followed by NADPH addition measured for 30 to 60 mins by LC-MS/MS analysis; assay type: ADME; method in brief: as §3
[16] = Intrinsic clearance in human liver microsomes at 1 uM preincubated for 10 mins followed by NADPH addition measured for 30 to 60 mins by LC-MS/MS analysis; assay type: ADME; conditions: read-out: CLH; method in brief: as §3
[17] = Thermodynamic solubility of the compound in FaSSIF at 4 mg/ml at pH 6.5 after overnight incubation by LC-MS/MS analysis; assay type: physicochemical; conditions: read-out: Therm_solubility
Method in brief: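 4 mg/mL suspension in FaSSIF (pH 6.5) shaken 1 h, then equilibrated overnight at room temperature; supernatant after centrifugation quantified by LC-MS/MS.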

[18] = Oral bioavailability in Sprague-Dawley rat at 10 mg/kg by LC-MS/MS analysis; assay type: ADME, organism-based; conditions: in vivo; method in brief: as §2
[19] = Half life in Sprague-Dawley rat at 10 mg/kg, po by LC-MS/MS analysis; assay type: ADME, organism-based; conditions: in vivo; method in brief: as §2
[20] = Intrinsic clearance in mouse liver microsomes at 1 uM preincubated for 10 mins followed by NADPH addition measured for 30 to 60 mins by LC-MS/MS analysis; assay type: ADME; conditions: read-out: CLH; method in brief: as §3
[21] = tested on: Wnt3A; test: Potency index, ratio of LGK974 IC50 to compound IC50 for Wnt signaling (unknown origin) expressed in mouse L Wnt3A cells co-cultured with HEK293; assay type: cell-based; conditions: Homo sapiens

| Structure (SMILES) | IC50 [2] [nM] | Activity [1] | further results |
| --- | --- | --- | --- |
| Cc1cc(-c2ccc(CC(=O)Nc3ccc4c5ccccc5n(C)c4c3)cc2)ccn1 | 191 | Non-toxic |  |
| Cc1cc(-c2ncc(CC(=O)Nc3ccc(-c4cnccn4)cn3)cc2C)ccn1 [WNT-974] | 0.9 |  | Activity [3]: Non-toxic; inhibition [4]: Active |
| O=C(Cc1ccc2c(c1)oc1ccccc12)Nc1ccc(-c2cccnc2)cc1 | 544 | Non-toxic |  |
| Cc1cc(-c2ncc(CC(=O)Nc3ccc4c(c3)oc3ccccc34)cc2C)ccn1 | 13 | Non-toxic |  |
| O=C(Cc1ccc2c(c1)oc1ccccc12)Nc1ccc(-c2cnccn2)cn1 | 136 | Non-toxic |  |
| Cc1cc(-c2ncc(CC(=O)Nc3ccc4c5ccccc5n(C)c4c3)cc2C)ccn1 | 49 | Non-toxic |  |
| O=C(Cc1ccc2c(c1)C(=O)c1ccccc1-2)Nc1ccc(-c2cnccn2)cn1 | > 1000 | Non-toxic |  |
| O=C(Cc1ccc2c(c1)C(=O)c1ccccc1-2)Nc1ccc(-c2cccnc2)cc1 | > 1000 | Non-toxic |  |
| Cc1cc(-c2ncc(CC(=O)Nc3ccc4c(c3)C(F)(F)c3ccccc3-4)cc2C)ccn1 | 2.7 | Non-toxic |  |
| Cc1cc(-c2ncc(CC(=O)Nc3ccc4c(c3)C(=O)c3ccccc3-4)cc2C)ccn1 | 2.8 | Non-toxic |  |
| Cc1cc(-c2ncc(CC(=O)Nc3ccc4c(c3)[nH]c3ccccc34)cc2C)ccn1 | 2.6 | Non-toxic |  |
| O=C(Cc1ccc2c(c1)Cc1ccccc1-2)Nc1ccc(-c2cnccn2)cn1 | 454 | Non-toxic |  |

The next lines start with results.

| IC50 [2] [nM] | Structure (SMILES) | Activity [1] | further results |
| --- | --- | --- | --- |
| 1.4 | Cc1cc(-c2ccc(CC(=O)Nc3ccc4c(c3)Cc3ccccc3-4)cc2)ccn1 | Non-toxic |  |
| 2.3 | Cc1cc(-c2ccc(CC(=O)Nc3ccc4c(c3)[nH]c3ccccc34)cc2)ccn1 | Non-toxic | Cmax [5]: 1950 ng/mL; half-life [6]: 2.5 h; Vd [7]: 2.7 L/kg; Activity [3]: Non-toxic; remaining at 24 h, 200 µM [8]: 100%; half-life at 1 µM [9]: 1.52 h; Cmax [10]: 2880 ng/mL; AUC(0-t) at 24 h [11]: 11300 ng·h/mL; Tmax [12]: 1 h; AUC [13]: 7442 ng·h/mL; remaining at 8 h, 1 µM [14]: 100%; half-life at 1 µM [15]: 0.717 h; CLint scaled at 1 µM [16]: 41 mL/min/kg; solubility thermodynamic [17]: 2 µg/mL (≈ 5.11 µM); bioavailability [18]: 30%; half-life [19]: 3.1 h; CLint scaled at 1 µM [20]: 67 mL/min/kg; inhibition [4]: Active |
| 0.45 | Cc1cc(-c2ccc(CC(=O)Nc3ccc4c(c3)C(=O)c3ccccc3-4)cc2)ccn1 | Non-toxic | Activity [3]: Non-toxic; remaining at 24 h, 200 µM [8]: 99%; half-life at 1 µM [9]: 0.2 h; remaining at 8 h, 1 µM [14]: 100%; Ratio IC50 [21]: 2; half-life at 1 µM [15]: 0.2 h; CLint scaled at 1 µM [16]: 149 mL/min/kg; solubility thermodynamic [17]: < 1 µg/mL; CLint scaled at 1 µM [20]: 508 mL/min/kg; inhibition [4]: Active |
| 231 | O=C(Cc1ccc2c(c1)Cc1ccccc1-2)Nc1ccc(-c2cccnc2)cc1 | Non-toxic |  |
| 2.5 | Cc1cc(-c2ncc(CC(=O)Nc3ccc4c(c3)Cc3ccccc3-4)cc2C)ccn1 | Non-toxic |  |
| 9 | Cc1cc(-c2ccc(CC(=O)Nc3ccc4c(c3)oc3ccccc34)cc2)ccn1 | Non-toxic |  |
| 3.5 | Cc1cc(-c2ccc(CC(=O)Nc3ccc4c(c3)C(F)(F)c3ccccc3-4)cc2)ccn1 | Non-toxic |  |

— ChEMBL document CHEMBL3758157, “Design, synthesis, and evaluation of potent Wnt signaling inhibitors featuring a fused 3-ring system” (Eur J Med Chem, 2016)
